From PubChem
The list is not random: actives were taken first. Their share in the collection is about 2.1%.
DNMT1 block: inhibitors of human DNMT1; P26358; DNMT1 molecular beacon, Hinp1I cleavage, fluorescence; inhibition (reported as % activation of signal), % at 10 µM; 360,000 tested, 0.83% active; AID 588458; in the data active means inhibition above about 50%
STEP inh: STEP (human) phosphatase inhibition; P54829; recombinant STEP, OMFP fluorogenic substrate, fluorescence; inhibition, % at 20 µM; 360,000 tested, 0.25% active;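 active means inhibition at 20 µM, scaled per plate between control wells, above about 37%, limit read from the data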;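 further: 0% = DMSO with enzyme and substrate and 100% = substrate only without enzyme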
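System: STEP phosphatase, cell-free reaction; Buffer or medium: Bis-Tris pH 6.0 buffer with DTT, detergent; Incubation: 20 min at room temperature, dark; Measured by: fluorescence, 480/540 nm.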
LMPTP block: LMPTP (human) inhibition. 360,000 tested, 0.22% active. P24666. AID 651560. recombinant LMPTP-A, OMFP fluorogenic substrate, fluorescence intensity. inhibition, % at 20 µM;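 active means compounds that cut the enzyme signal by at least half of the control window in the single-dose screen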;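 further: plate controls were DMSO wells with enzyme plus substrate for no effect and substrate without enzyme for full effect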
Target sequence (P24666 whole entry, looked up): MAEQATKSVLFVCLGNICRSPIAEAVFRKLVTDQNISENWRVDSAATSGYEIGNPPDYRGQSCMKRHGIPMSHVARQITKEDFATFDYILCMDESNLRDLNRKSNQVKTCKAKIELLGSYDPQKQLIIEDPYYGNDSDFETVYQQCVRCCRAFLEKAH
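Material: LMPTP-A; amount: 0.625 nM enzyme; doses: single 20 µM dose; times: reaction 50 min, room temperature, dark; technique: fluorescence intensity of OMFP turnover product; benchmarks: no-enzyme and uninhibited controls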
SUMO1 PPI mod: modulators of human SUMO1-mediated protein-protein interactions; P63165; inhibition, % at 20 µM; SUMO1 binding to a labelled peptide, TR-FRET, 1 h; 360,000 tested, 0.33% active; in the data active means inhibition above about 37%
Target sequence (P63165 whole entry, looked up): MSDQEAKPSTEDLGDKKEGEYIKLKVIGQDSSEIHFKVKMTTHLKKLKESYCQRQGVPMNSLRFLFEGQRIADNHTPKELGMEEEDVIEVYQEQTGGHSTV
Scp-1 inhibitor: inhibitors of human Scp-1 phosphatase | 340,000 tested, 0.88% active | inhibition, % at 20 µM | Recombinant Scp1, phosphopeptide, malachite green phosphate absorbance | Q9GZU7;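 active means inhibition above about 50% at 20 µM, limit read from the data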;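 further: plate controls were DMSO wells with enzyme for no effect and wells lacking enzyme for full effect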
Target sequence (Q9GZU7 76-261 limits assumed): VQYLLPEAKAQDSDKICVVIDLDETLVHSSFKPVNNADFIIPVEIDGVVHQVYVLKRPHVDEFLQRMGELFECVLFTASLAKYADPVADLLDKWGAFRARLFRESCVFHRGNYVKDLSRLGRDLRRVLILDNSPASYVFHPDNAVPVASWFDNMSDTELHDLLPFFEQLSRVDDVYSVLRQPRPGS
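Assay system: SCP-1 catalytic fragment, aa 76-261 | Buffer or medium: Tris acetate buffer pH 5.5 with MgCl2 and Tween-20 | Compound: One concentration, 20 µM, with 1.0% DMSO | Also added: Phospho 17-mer peptide substrate | Signal: Absorbance at 630 nm | Incubation: 45 min enzyme reaction at room temperature | Measure: % inhibition of SCP-1 phosphate liberation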
GRK2 inh: human GRK2 inhibition via aptamer displacement. 330,000 tested, 0.59% active. inhibition of aptamer binding, % at 10 µM. P25098. AID 488847. bead flow cytometry, FAM-aptamer displacement from GRK2;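 active means inhibition of aptamer binding above 40%, roughly 3 SD of noise, on plates passing a quality check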;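 further: median bead fluorescence of bound FAM aptamer so fluorescent compounds give negative values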
GRK2 CP1: confirmation of human GRK2 inhibitors displacing RNA aptamer. shares compounds with GRK2 inh. bead-bound GRK2, FAM-aptamer displacement, flow cytometry. aptamer displacement, % at 10 µM. 2,000 tested, 4% active. AID 504451;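 active means aptamer displacement above 40%, near three times the noise of non-fluorescent compounds, on plates passing quality checks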;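 further: negative values mostly reflect intrinsic compound fluorescence rather than true enhancement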
FAM quench CP1: counter-screen for GRK2 aptamer inhibitors: fluorescent aptamer quenchers. shares compounds with GRK2 inh. Carboxyfluorescein RNA aptamer on beads, flow cytometry quenching; hits give low values. fluorescence response (% of DMSO), % at 10 µM. 2,000 tested, under 10 active. AID 504580;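 active means compounds that quench the bead-bound fluorescent RNA probe, cutting fluorescence to under half of the solvent control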;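 further: counterscreen run without GRK2 so only probe quenching by compound is measured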
Starred values were filed as active, the others as inactive; x = no result shown.

SMILES	DNMT1 block	STEP inh	LMPTP block	SUMO1 PPI mod	Scp-1 inhibitor	GRK2 inh	GRK2 CP1	FAM quench CP1
Clc1ccccc1Nc1nc(NCC2CC2)nc2ccsc12	4.5	1.8	32.0	-4.8	x	x	x	x
O=C(O)/C=C\C(=O)Nc1ccc(N2CCN(c3ccc(F)cc3)CC2)cc1	10.5	5.5	7.4	-0.6	10.4	5.0	x	x
CCC(C(=O)Nc1c(C)cccc1C)n1c(-c2ccc(=O)[nH]c2)nc2ccccc21 (centres undefined)	x	x	-1.2	-4.1	x	x	x	x
Cc1ccc(S(=O)(=O)CCC(=O)OCC(=O)NCc2ccc(F)cc2)cc1	3.1	-0.7	-1.2	3.7	x	x	x	x
Cc1nc(NC(=O)COC(=O)C2=NNC(=O)CC2)c(Cl)cc1Cl	3.6	-0.9	-0.8	2.8	2.6	55.0*	-0.3	93.8
O=C(c1ccc(Cl)cc1[N+](=O)[O-])N1CCN(c2ccccn2)CC1	-2.7	-2.4	-0.8	-20.9	2.4	82.0*	-4.9	101.5
O=C1O[C@@H](c2ccccc2)C[C@@H](O)C(=O)CCc2ccccc21	x	x	-0.6	-0.3	x	x	x	x
Oc1ccc(/C=N/n2c(-c3ccccc3)n[nH]c2=S)cc1Br	3.4	-4.4	-4.1	2.2	-2.8	1.0	x	x
COc1ccc(CC(=O)NCc2ccc3c(c2)cc(C)n3C)cc1OC	-16.5	1.1	2.5	-18.7	-3.3	0.0	2.5	97.3
CC12CCC(=O)N1c1c(sc3nc(N4CCOCC4)c4c(c13)CCCC4)C(=O)N2 (centres undefined)	-3.8	-0.6	1.3	-10.4	0.3	45.0*	22.3	79.6
COCCNC(=O)c1ccc(CS(=O)(=O)c2ccccc2OC)o1	0.0	-2.8	-1.4	2.9	-4.5	50.0*	-1.2	95.4
O=C(COc1ccc(C2SCCS2)cc1)NNC(=O)C(Cl)Cl	-2.1	-0.9	0.1	2.9	14.1	46.0*	2.3	104.8
CCOC(=O)/C=C1\SCC(=O)N1CC(=O)NCc1ccc(OC)c(OC)c1	1.9	2.8	-0.6	4.1	-5.0	95.0*	0.6	98.1
CCCn1cnc2cc(NCc3ccc(Br)cc3)ccc21	-0.1	0.8	3.9	-1.8	-7.5	0.0	-4.8	102.7
CCOC(=O)C1=C[C@@H](C(C)C)N(S(=O)(=O)c2ccc(C)cc2)[C@H]1c1ccc(C(F)(F)F)cc1	0.7	0.2	2.7	12.1	x	x	x	x
COc1ccc(CCNC(=O)CN(C)S(=O)(=O)c2ccc(OC)cc2)cc1	-2.2	-2.2	-1.7	4.6	-6.0	60.0*	8.2	99.0
O=C(CC[C@H]1O[C@@H](n2ccc(=O)[nH]c2=O)[C@H](O)[C@@H]1O)N[C@@H](Cc1ccccc1)C(=O)NCC1CCCO1 (some centres undefined)	2.1	-0.3	0.1	0.1	x	x	x	x
COC(=O)[C@@]12C[C@@H](CC(=O)N3CCN(C(=O)c4ccco4)CC3)C(=O)N(Cc3ccccc3)C1=CCC(C)(C)C2	x	x	0.1	-0.6	x	x	x	x
COc1cc2ccccc2cc1C(=O)N/N=C/c1cccs1	1.3	1.9	0.3	-22.2	x	x	x	x
Cn1c(=O)[nH]c(=O)c2c1nc(SCC(=O)O)n2CCc1ccccc1	2.7	-4.0	-1.4	0.5	2.9	0.0	x	x
Cc1ccc(S(=O)(=O)N2C[C@H]3C(=O)C[C@@H]4C(=O)N(c5ccccc5)C(=O)[C@@H]4[C@@H]3C[C@H]2c2cccc(Cl)c2)cc1	-11.2	1.6	1.3	4.8	x	x	x	x
CNNC(=O)C(=O)NNS(=O)(=O)c1ccccc1	1.4	4.4	-0.5	-1.6	-5.7	0.0	x	x
CC1(Oc2ccccc2-c2ccno2)CCN(Cc2csc3ccccc23)C1 (centres undefined)	-7.0	-2.9	0.4	-2.3	x	x	x	x
COc1cccc(Cn2cnc(-c3ccccc3OC)c2C2CC2)c1	x	x	-1.2	2.4	x	x	x	x
